Experimental data taken from ChEMBL document CHEMBL4265871, “Novel alkylated azoles as potent antifungals” (Eur J Med Chem, 2017).
Values after ≈ are worked out from the molar mass of the structure shown.

tested on: not listed separately; assay: Selectivity index, ratio of EC50 for toxicity in human BEAS2B cells to MIC100 for antifungal activity against Candida albicans ATCC 10231; assay type: cell-based; settings: BEAS-2B cells, read-out: Selectivity Index
Summary of the method: (§1)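 Selectivity index is the EC50 against the mammalian line (A549 or BEAS-2B) divided by the MIC against the given fungal strain.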

Row | SMILES | selectivity ratio
1 | CCCCCCC(O)(Cn1cncn1)c1ccccc1Cl (configuration not stated) | 4

tested on: Candida albicans; assay: Antifungal activity against ITC and FLC-susceptible Candida albicans ATCC MYA-2876 incubated for 48 hrs by modified CLSI M27-A3 protocol based method; assay type: functional; settings: ATCC MYA-2876, 48 h
Summary of the method: (§2)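 Because these Candida strains show trailing growth, MIC-2 was read, meaning 50% growth inhibition. Caspofungin and voriconazole were tested here; other controls came from earlier work.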

Row | SMILES | MIC50 [µM]
2 | CCCCCCC(O)(Cn1cncn1)c1ccccc1Cl (configuration not stated) | 3.2 (≈ 0.985 µg/mL)

tested on: Candida parapsilosis; assay: Antifungal activity against Candida parapsilosis ATCC 22019 incubated for 48 hrs by modified CLSI M27-A3 protocol based method; assay type: functional; settings: Lodderomyces parapsilosis, ATCC 22019, 48 h; read-out: MIC100
Summary of the method: (§3)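 For C. albicans ATCC 10231, C. krusei ATCC 6258 and C. parapsilosis ATCC 22019, MIC-0 was read, meaning complete growth inhibition. For azole controls, MIC-2 (50% growth inhibition) was reported instead. Caspofungin and voriconazole were tested here; other controls came from earlier work.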

Row | SMILES | MIC [µM]
3 | CCCCCCC(O)(Cn1cncn1)c1ccccc1Cl (configuration not stated) | 0.39 (≈ 0.12 µg/mL)

tested on: not listed separately; assay: Selectivity index, ratio of EC50 for toxicity in human A549 cells to MIC50 for antifungal activity against ITC and FLC-susceptible Candida albicans ATCC MYA-2876; assay type: cell-based; settings: read-out: Selectivity Index; summary of the method: as §1

Row | SMILES | selectivity ratio
4 | CCCCCCC(O)(Cn1cncn1)c1ccccc1Cl (configuration not stated) | 32

tested on: Nakaseomyces glabratus; assay: Antifungal activity against Candida glabrata ATCC 2001 incubated for 48 hrs by modified CLSI M27-A3 protocol based method; assay type: functional; settings: ATCC 2001, 48 h

Row | SMILES | MIC50 [µM]
5 | CCCCCCC(O)(Cn1cncn1)c1ccccc1Cl (configuration not stated) | 3.2 (≈ 0.985 µg/mL)

tested on: not listed separately; assay: Hemolytic activity in mouse erythrocytes assessed as hemolysis level at 3.9 ug/ml incubated for 1 hr at 37 degC; assay type: ADME, cell-based, Erythrocyte; settings: read-out: Activity
Summary of the method: (§4)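 Mouse erythrocytes incubated 1 h at 37 °C with test agents over 1.95 to 125 µg/mL. Percent lysis is read for each concentration.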

Row | SMILES | hemolysis at 1 h, 3.9 ug/ml [%]
6 | CCCCCCC(O)(Cn1cncn1)c1ccccc1Cl (configuration not stated) | 0

tested on: not listed separately; assay: Selectivity index, ratio of […] for toxicity in human A549 cells to MIC50 for antifungal activity against Aspergillus nidulans ATCC 38163; assay type: cell-based; settings: read-out: Selectivity Index

Row | SMILES | selectivity ratio
7 | CCCCCCC(O)(Cn1cncn1)c1ccccc1Cl (configuration not stated) | 522

tested on: not listed separately; assay: Hemolytic activity in mouse erythrocytes assessed as hemolysis level at 1.95 ug/ml incubated for 1 hr at 37 degC; assay type: ADME, cell-based, Erythrocyte; settings: read-out: Activity; summary of the method: as §4

Row | SMILES | hemolysis at 1 h, 1.95 ug/ml [%]
8 | CCCCCCC(O)(Cn1cncn1)c1ccccc1Cl (configuration not stated) | 0

tested on: not listed separately; assay: Selectivity index, ratio of EC50 for toxicity in human BEAS2B cells to MIC50 for antifungal activity against Candida glabrata ATCC 2001; assay type: cell-based; settings: BEAS-2B cells, read-out: Selectivity Index; summary of the method: as §1

Row | SMILES | selectivity ratio
9 | CCCCCCC(O)(Cn1cncn1)c1ccccc1Cl (configuration not stated) | 32

tested on: not listed separately; assay: Selectivity index, ratio of EC50 for toxicity in human BEAS2B cells to MIC50 for antifungal activity against ITC and FLC-resistant Candida albicans ATCC 1237; assay type: cell-based; settings: BEAS-2B cells, read-out: Selectivity Index; summary of the method: as §1

Row | SMILES | selectivity ratio
10 | CCCCCCC(O)(Cn1cncn1)c1ccccc1Cl (configuration not stated) | 32

tested on: not listed separately; assay: Selectivity index, ratio of EC50 for toxicity in human BEAS2B cells to MIC50 for antifungal activity against Candida krusei ATCC 6258; settings: BEAS-2B cells

Row | SMILES | selectivity ratio
11 | CCCCCCC(O)(Cn1cncn1)c1ccccc1Cl (configuration not stated) | 261

tested on: not listed separately; assay: Selectivity index, ratio of EC50 for toxicity in human BEAS2B cells to MIC50 for antifungal activity against Candida albicans ATCC 64124; assay type: cell-based; settings: BEAS-2B cells, read-out: Selectivity Index; summary of the method: as §1

Row | SMILES | selectivity ratio
12 | CCCCCCC(O)(Cn1cncn1)c1ccccc1Cl (configuration not stated) | 1

tested on: Aspergillus nidulans; assay: Antifungal activity against Aspergillus nidulans ATCC 38163 incubated for 48 hrs by CLSI M38-A2 protocol based method; assay type: functional; settings: ATCC 38163, 48 h, read-out: MIC100

Row | SMILES | MIC [µM]
13 | CCCCCCC(O)(Cn1cncn1)c1ccccc1Cl (configuration not stated) | 0.19 (≈ 0.0585 µg/mL)

tested on: not listed separately; assay: Selectivity index, ratio of EC50 for toxicity in human BEAS2B cells to MIC50 for antifungal activity against ITC and FLC-susceptible Candida albicans ATCC MYA-2310; assay type: cell-based; settings: BEAS-2B cells, read-out: Selectivity Index
Summary of the method: (§5)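 Ratio of the compound's EC50 against BEAS-2B cells to its MIC against the named C. albicans strain. […] For C. albicans strains other than ATCC 10231, trailing growth meant MIC-2 was taken, meaning 50% growth inhibition.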

Row | SMILES | selectivity ratio
14 | CCCCCCC(O)(Cn1cncn1)c1ccccc1Cl (configuration not stated) | 16

tested on: Candida albicans; assay: Antifungal activity against ITC and FLC-susceptible Candida albicans ATCC MYA-2310 incubated for 48 hrs by modified CLSI M27-A3 protocol based method; assay type: functional; settings: ATCC MYA-2310, 48 h

Row | SMILES | MIC50 [µM]
15 | CCCCCCC(O)(Cn1cncn1)c1ccccc1Cl (configuration not stated) | 6.3 (≈ 1.94 µg/mL)

tested on: not listed separately; assay: Selectivity index, ratio of EC50 for toxicity in human A549 cells to MIC50 for antifungal activity against ITC and FLC-resistant Candida albicans ATCC MYA-90819; assay type: cell-based; settings: read-out: Selectivity Index; summary of the method: as §1

Row | SMILES | selectivity ratio
16 | CCCCCCC(O)(Cn1cncn1)c1ccccc1Cl (configuration not stated) | 16

tested on: not listed separately; assay: Toxicity in human BEAS2B cells assessed as reduction in cell viability incubated for 24 hrs by resazurin dye based assay; settings: BEAS-2B cells
Summary of the method: (§6)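 Toxicity tested in the nucleated lines A549 and BEAS-2B to give EC50 values. Selectivity index is EC50 against the mammalian line divided by the MIC against a given fungal strain.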

Row | SMILES | EC50 at 24 h [µg/mL]
17 | CCCCCCC(O)(Cn1cncn1)c1ccccc1Cl (configuration not stated) | > 31.3

tested on: not listed separately; assay: Selectivity index, ratio of EC50 for toxicity in human A549 cells to MIC50 for antifungal activity against ITC and FLC-resistant Candida albicans ATCC MYA-1003; assay type: cell-based; settings: read-out: Selectivity Index; summary of the method: as §1

Row | SMILES | selectivity ratio
18 | CCCCCCC(O)(Cn1cncn1)c1ccccc1Cl (configuration not stated) | 4

tested on: not listed separately; assay: Selectivity index, ratio of EC50 for toxicity in human A549 cells to MIC for antifungal activity against Candida parapsilosis ATCC 22019; settings: not given

Row | SMILES | selectivity ratio
19 | CCCCCCC(O)(Cn1cncn1)c1ccccc1Cl (configuration not stated) | 261

tested on: not listed separately; assay: Selectivity index, ratio of EC50 for toxicity in human A549 cells to MIC50 for antifungal activity against ITC and FLC-resistant Candida albicans ATCC 1237; assay type: cell-based; settings: read-out: Selectivity Index; summary of the method: as §1

Row | SMILES | selectivity ratio
20 | CCCCCCC(O)(Cn1cncn1)c1ccccc1Cl (configuration not stated) | 32

tested on: Candida albicans; assay: Antifungal activity against Candida albicans ATCC 64124 incubated for 48 hrs by modified CLSI M27-A3 protocol based method; assay type: functional; settings: ATCC 64124, 48 h

Row | SMILES | MIC50 [µM]
21 | CCCCCCC(O)(Cn1cncn1)c1ccccc1Cl (configuration not stated) | > 102

tested on: not listed separately; assay: Selectivity index, ratio of EC50 for toxicity in human A549 cells to MIC50 for antifungal activity against Candida albicans ATCC 64124; assay type: cell-based; settings: read-out: Selectivity Index; summary of the method: as §1

Row | SMILES | selectivity ratio
22 | CCCCCCC(O)(Cn1cncn1)c1ccccc1Cl (configuration not stated) | 1

tested on: not listed separately; assay: in vitro; settings: mouse, mouse erythrocytes

Row | SMILES | hemolysis at 1 h, 62.5 ug/ml [%]
23 | CCCCCCC(O)(Cn1cncn1)c1ccccc1Cl (configuration not stated) | 81.7

tested on: Pichia kudriavzevii; assay: Antifungal activity against Candida krusei ATCC 6258 incubated for 48 hrs by modified CLSI M27-A3 protocol based method; assay type: functional; settings: ATCC 6258, 48 h, read-out: MIC100; summary of the method: as §3

Row | SMILES | MIC [µM]
24 | CCCCCCC(O)(Cn1cncn1)c1ccccc1Cl (configuration not stated) | 0.39 (≈ 0.12 µg/mL)

tested on: not listed separately; assay: Selectivity index, ratio of EC50 for toxicity in human BEAS2B cells to MIC50 for antifungal activity against ITC and FLC-susceptible Candida albicans ATCC MYA-2876; assay type: cell-based; settings: BEAS-2B cells, read-out: Selectivity Index; summary of the method: as §5

Row | SMILES | selectivity ratio
25 | CCCCCCC(O)(Cn1cncn1)c1ccccc1Cl (configuration not stated) | 32

tested on: not listed separately; assay: Selectivity index, ratio of EC50 for toxicity in human A549 cells to MIC50 for antifungal activity against Candida krusei ATCC 6258; settings: not given

Row | SMILES | selectivity ratio
26 | CCCCCCC(O)(Cn1cncn1)c1ccccc1Cl (configuration not stated) | 261

tested on: not listed separately; assay: Selectivity index, ratio of EC50 for toxicity in human BEAS2B cells to MIC50 for antifungal activity against ITC and FLC-resistant Candida albicans ATCC MYA-1003; assay type: cell-based; settings: BEAS-2B cells, read-out: Selectivity Index; summary of the method: as §1

Row | SMILES | selectivity ratio
27 | CCCCCCC(O)(Cn1cncn1)c1ccccc1Cl (configuration not stated) | 4

tested on: Candida albicans; assay: Antifungal activity against ITC and FLC-resistant Candida albicans ATCC MYA-1003 incubated for 48 hrs by modified CLSI M27-A3 protocol based method; assay type: functional; settings: ATCC MYA-1003, 48 h; summary of the method: as §2

Row | SMILES | MIC50 [µM]
28 | CCCCCCC(O)(Cn1cncn1)c1ccccc1Cl (configuration not stated) | 25.3 (≈ 7.79 µg/mL)

tested on: not listed separately; assay: Hemolytic activity in mouse erythrocytes assessed as hemolysis level at 31.3 ug/ml incubated for 1 hr at 37 degC; assay type: ADME, cell-based, Erythrocyte; settings: read-out: Activity; summary of the method: as §4

Row | SMILES | hemolysis at 1 h, 31.3 ug/ml [%]
29 | CCCCCCC(O)(Cn1cncn1)c1ccccc1Cl (configuration not stated) | 0

tested on: not listed separately; assay: Hemolytic activity in mouse erythrocytes assessed as hemolysis level at 7.8 ug/ml incubated for 1 hr at 37 degC; assay type: ADME, cell-based, Erythrocyte; settings: read-out: Activity; summary of the method: as §4

Row | SMILES | hemolysis at 1 h, 7.8 ug/ml [%]
30 | CCCCCCC(O)(Cn1cncn1)c1ccccc1Cl (configuration not stated) | 0

tested on: not listed separately; assay: Toxicity in human A549 cells assessed as reduction in cell viability incubated for 24 hrs by resazurin dye based assay; settings: not given; summary of the method: as §6

Row | SMILES | EC50 at 24 h [µg/mL]
31 | CCCCCCC(O)(Cn1cncn1)c1ccccc1Cl (configuration not stated) | > 31.3

tested on: not listed separately; assay: Selectivity index, ratio of […] for toxicity in human BEAS2B cells to MIC50 for antifungal activity against Aspergillus flavus ATCC MYA-3631; assay type: cell-based; settings: BEAS-2B cells, read-out: Selectivity Index

Row | SMILES | selectivity ratio
32 | CCCCCCC(O)(Cn1cncn1)c1ccccc1Cl (configuration not stated) | 8 to 16
